Measurements reported in publication PMC7502533 (ACS chemical biology, 2020).

Key:
Galectin-3 (Gal3) = assay: Gal3 recruitment to damaged endosomes; format: cell-based
TFEB = TFEB nuclear accumulation; format: cell-based; details: for nuclear translocation of TFEB: percentage of cells displaying TFEB nuclear accumulation, biological duplicates
Outline: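 HeLa and Neuro-2a cells were treated with the CPP combined with an endosome-priming small molecule, or with LLOME. TFEB localization was then followed over time until the protein returned to a cytoplasmic distribution.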

Chmp1b = Chmp1b recruitment to damaged endosomes; format: cell-based
[1] = test system: Neuro-2a and HeLa cell lines; assay: Endocytic uptake of AF488-labelled probes by flow cytometry; format: cell-based; details: AF488-H1 added after reagent treatment, biological duplicates
Neuro-2a and HeLa = assay: Recovery of LysoTracker Green staining; format: cell-based; details: cell line not specified; biological triplicates
Outline: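 HeLa and Neuro-2a cells were exposed to the delivery agent, or LLOME as the reference, then washed. LysoTracker was added at increasing intervals after washing, and lysosomal staining was followed over time to find when it returned to the untreated level.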

[2] = cells incubated with reagent, washed and imaged, biological duplicates

Row | Structure (SMILES) | toxicity to cells of cell penetration (cells) | Gal3 recruitment (Galectin-3 (Gal3); Neuro-2a) | Gal3 distribution / puncta (Galectin-3 (Gal3); [2]) | additional time to return to a cytoplasmic TFEB distribution (TFEB; after the initial 3h, biological triplicates) | time TFEB nuclear accumulation is steady or rising after treatment (TFEB; biological triplicates) | nuclear translocation of TFEB (TFEB) | Chmp1b recruitment (Chmp1b; Neuro-2a) | number of Chmp1b puncta (Chmp1b; [2]) | uptake of H1 [1] | recovery time of LysoTracker staining (Neuro-2a and HeLa)
1 | COC(=O)[C@H](CC(C)C)NC(=O)[C@@H](N)CC(C)C [LLOME, L-leucyl-L-leucine methyl ester] | delayed loss of viability | did not trigger | trigger the recruitment of Chmp1b and Gal3 | 9 h | 3 h | triggered the nuclear translocation of TFEB | did not trigger | trigger the recruitment of Chmp1b and Gal3 | stimulated | 8 h
2 | CO/C1=C\C(C)=C\[C@@H](C)[C@@H](O)[C@@H](C)C/C(C)=C/C=C/[C@H](OC)[C@@H]([C@@H](C)[C@@H](O)[C@H](C)[C@@]2(O)C[C@@H](O)[C@H](C)[C@@H](C(C)C)O2)OC1=O [bafilomycin] | – | – | – | – | – | positive control | – | – | – | –
